# Most compounds without a hit are left out; they make up all but 3.1% or so of the library.
# KCNQ1 inh: inhibitors of human KCNQ1 channel, primary screen, cell-based, thallium flux, high-throughput; Potassium voltage-gated channel subfamily KQT member 1 (Homo sapiens), P51787; CHO-K1 KCNQ1, FluxOR thallium flux fluorescence; active compounds read high; B-score at 10 µM; hit rate 1.3% among 310,000; AID 2642, 2010;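 active = compounds whose thallium flux B-score, printed positive for inhibition, exceeds three library SD while starting fluorescence stays within three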;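 also: channel opened by potassium depolarization with thallium stimulus after 20 min compound exposure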
# KCNK9 block: KCNK9 potassium channel inhibitors, primary screen, HEK293 cells, thallium flux | Potassium channel subfamily K member 9 (Homo sapiens), Q9NPC2 | FluxOR thallium flux fluorescence; active compounds read low | B-score at 10 µM | hit rate 1.2% among 310,000;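 active = ratio B-score over 3 SD below the library mean, with starting fluorescence within 5 SD of its mean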;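 also: negative B-score means less thallium flux so channel inhibition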
# Target sequence (Q9NPC2 whole entry, looked up): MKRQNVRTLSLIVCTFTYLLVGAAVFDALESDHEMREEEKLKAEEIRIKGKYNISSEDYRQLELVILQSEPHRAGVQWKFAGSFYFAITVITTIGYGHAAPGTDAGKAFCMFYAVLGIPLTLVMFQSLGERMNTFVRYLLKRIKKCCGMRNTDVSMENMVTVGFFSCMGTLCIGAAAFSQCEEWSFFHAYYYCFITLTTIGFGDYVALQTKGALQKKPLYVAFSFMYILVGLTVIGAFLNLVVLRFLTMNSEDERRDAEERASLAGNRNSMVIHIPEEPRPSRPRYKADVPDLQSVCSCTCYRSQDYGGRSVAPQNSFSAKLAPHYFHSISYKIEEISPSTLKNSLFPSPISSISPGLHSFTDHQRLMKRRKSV
# KCNK3 inh: human KCNK3 channel inhibitors, primary screen, CHO cells, FluxOR thallium flux, B-score. AID 602410, 2012. Potassium channel subfamily K member 3 (Homo sapiens), O14649. hit rate 0.84% among 340,000. B-score at 10 µM. FluxOR fluorescence; active compounds read low;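 active = B-score under library mean minus 4 SD, starting fluorescence ratio at most library mean plus 5 SD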;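 also: more negative B-score means stronger inhibition of thallium flux through KCNK3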
# Target sequence (O14649 whole entry, looked up): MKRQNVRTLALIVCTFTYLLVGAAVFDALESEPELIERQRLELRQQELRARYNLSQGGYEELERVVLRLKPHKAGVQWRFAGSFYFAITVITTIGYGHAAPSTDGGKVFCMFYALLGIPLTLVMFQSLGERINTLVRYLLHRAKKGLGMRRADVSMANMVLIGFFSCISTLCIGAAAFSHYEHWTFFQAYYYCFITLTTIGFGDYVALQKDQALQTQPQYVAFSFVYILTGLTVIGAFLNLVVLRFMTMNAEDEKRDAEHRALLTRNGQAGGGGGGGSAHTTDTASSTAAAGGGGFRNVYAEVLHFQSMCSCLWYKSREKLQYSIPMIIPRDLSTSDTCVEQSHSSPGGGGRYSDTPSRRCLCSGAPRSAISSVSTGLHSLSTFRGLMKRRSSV
# KCNQ1 pot: potentiators or activators of KCNQ1 channel, primary screen, cell-based, thallium flux, high-throughput | CHO-K1 KCNQ1, thallium flux FluxOR fluorescence; active compounds read high | B-score at 10 µM | hit rate 0.35% among 310,000 | AID 2648, 2010;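 active = fluorescence ratio B-score, a plate-corrected score, at least three library SD, with initial intensity B-score within 5 SD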
#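 Doses: Single concentration per compound, DMSO matched to controls | Test system: KCNQ1-transfected CHO-K1 cells | Timing: 90 min dye loading and 20 min compound exposure, both at room temperature | Measured by: Kinetic FluxOR thallium fluorescence, 10-s 1-Hz baseline, 110-s post-stimulus read | Medium: Assay buffer with matched DMSO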
# hERG protect: hERG rescue from dofetilide block, primary screen, cell-based, CHO-hERG, FluxOR thallium flux, dofetilide IC70; hit rate 0.51% among 310,000; dofetilide IC70 present; Voltage-gated inwardly rectifying potassium channel KCNH2 (Homo sapiens), Q12809; activation (rescue from dofetilide block), less the hit threshold, % at 10 µM; AID 1511, 2009;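 active = activation above the mean of controls blocked by dofetilide plus 5 SD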;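 also: thallium influx through hERG after potassium depolarization seen as dye fluorescence rise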
# KCNQ1 inh valid: KCNQ1 potassium channel inhibitors, confirmation, cell-based, Tl flux, duplicate; shares compounds with KCNQ1 inh; KCNQ1 cell line, FluxOR thallium flux fluorescence; inhibition, % at 10 µM; hit rate 93% among 1,600; AID 588353, 2011;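 active = primary screen active, with duplicate mean exceeding buffer control mean plus 3 SD of buffer wells, cut at about 28% in these data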;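 also: 0% = buffer control ratio and 100% = XE991 inhibitor control ratio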
# CHO Tl flux: thallium flux effects in parental CHO cells, counter-screen for KCNQ1 inhibitor project, cell-based, Tl flux. shares compounds with KCNQ1 inh. parental CHO-K1, FluxOR thallium flux fluorescence ratio; active compounds read low; zero means no signal rise above baseline. fluorescence ratio (Tl flux) at 10 µM. hit rate 21% among 1,600;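 active = mean of duplicate thallium-flux fluorescence ratios in parental host cells more than 5 SD below the buffer control mean, cut at about 0.38 in these data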;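 also: ratio is peak minus minimum fluorescence divided by baseline fluorescence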
# KCNQ1 ephys val: KCNQ1 channel inhibitors, confirmation, orthogonal assay, cell-based, automated electrophysiology; shares compounds with KCNQ1 inh; KCNQ1-CHO cells, automated patch clamp current; calls only at 10 µM; hit rate 20% among 490; AID 624120, 2012;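 active = KCNQ1 current drop exceeding 3 SD of negative control wells, seen in both duplicate runs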;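 also: steady state current during a 2 s step from -80 to +40 mV; negative values mean current inhibition and positive values mean potentiation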
# KCNQ2 inh: KCNQ2 channel inhibition, selectivity assay for KCNQ1 inhibitor project, cell-based | shares compounds with KCNQ1 inh | KCNQ2 cells, FluxOR thallium flux fluorescence | inhibition, % at 10 µM | hit rate 71% among 1,600 | AID 651746, 2012;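 active = mean percent inhibition of the KCNQ2 thallium signal more than 5 SD above the buffer-only control wells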;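 also: KCNQ2 expressed in CHO cells; 0% = buffer control wells and 100% = XE-991 inhibitor control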
# KCNQ1-KCNE1 inh: KCNQ1/KCNE1 channel inhibition, selectivity assay for KCNQ1 inhibitor project, CHO-K1 cells, thallium flux, FluxOR. inhibition, % at 10 µM. shares compounds with KCNQ1 inh. hit rate 77% among 1,600. FluxOR thallium flux fluorescence;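 active = mean percent inhibition of duplicate wells above the buffer-only control mean plus 3 SD of those controls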;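 also: 0% = buffer only wells and 100% = XE-991 inhibitor control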
# KCNK9 inh conf: KCNK9 potassium channel inhibitors, confirmation, HEK293 cells, thallium flux, duplicate; hit rate 43% among 4,900; shares compounds with KCNK9 block; FluxOR thallium flux fluorescence; inhibition, % at 10 µM;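 active = thallium signal inhibited by more than 5 SD of the compound-free buffer control wells, on both duplicate plates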;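 also: 0% = assay buffer control wells without compound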
# Kir2-1 spec: mouse Kir2.1 channel inhibition, confirmation, selectivity assay for KCNK9 modulator project, cell-based, HEK293, thallium flux; shares compounds with KCNK9 block; AID 492993, 2010; Kir2.1 cells, FluxOR thallium flux fluorescence; hit rate 4% among 4,900; inhibition, % at 10 µM;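 active = thallium signal drop more than 5 SD beyond the mean of the no-compound control wells, seen in both duplicate plates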;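 also: signal is fluorescence rise after thallium addition divided by baseline fluorescence; plate controls were assay buffer only for no effect and full block by chlorpromazine control for full effect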
# HEK293 Tl ctr: thallium flux in non-induced HEK293 cells, confirmation, counter-screen for KCNK9 inhibitor project, cell-based, second counter screen, non-induced KCNK9-HEK293. shares compounds with KCNK9 block. FluxOR thallium flux. inhibition, % at 10 µM. hit rate 40% among 4,900;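 active = thallium signal drop beyond 5 SD of the untreated control mean, on both duplicate plates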;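 also: plate controls were buffer only IC0 wells for no effect and SID17386958 at its maximal inhibitory level for full effect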
# KCNK3 inh conf: retest of human KCNK3 channel inhibitors, confirmation, CHO cells, FluxOR thallium flux, triplicate. FluxOR fluorescence; 0% buffer, 100% carvedilol maximal block. shares compounds with KCNK3 inh. ratio percent of control, % at 10 µM. hit rate 99% among 2,400;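 active = ratio percent of control, averaged over triplicates, above buffer control mean plus 5 SD, cut at about 64% in these data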;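 also: ratio is the fluorescence rise from min to max over baseline after thallium stimulus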
# KCNK3 noninduced: thallium flux inhibition in non-induced cells, primary screen, counter-screen for KCNK3 inhibitor project, cell-based, non-induced KCNK3 line, FluxOR thallium, triplicate. shares compounds with KCNK3 inh. non-induced KCNK3 parental cells; active compounds read low. thallium flux ratio (lower = more inhibition) at 10 µM. hit rate 40% among 2,400;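 active = thallium flux ratio, averaged over three wells, more than 5 SD below the buffer control mean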;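 also: host cells are CHO cells without KCNK3 induction; ratio is peak minus trough fluorescence over baseline then normalized to buffer controls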
# Numbers without * were called inactive; i = inactive; · = not tested or not shown; + = active, no number.
SMILES,KCNQ1 inh,KCNK9 block,KCNK3 inh,KCNQ1 pot,hERG protect,KCNQ1 inh valid,CHO Tl flux,KCNQ1 ephys val,KCNQ2 inh,KCNQ1-KCNE1 inh,KCNK3 inh conf,KCNK3 noninduced,others
CN1/C(=C\C=C(/C#N)C(=O)Nc2ccc(Cl)cc2)C(C)(C)c2ccccc21,i,i,i,i,-17.6,·,·,·,·,·,·,·,
CCN(c1ccccc1)c1nc(C#N)nc(N(CC)c2ccccc2)n1,7*,i,-11*,i,-9.9,105.5*,0.367*,·,112.3%*,80.0%*,102.0*,i,KCNK9 inh conf=i;Kir2-1 spec=i;HEK293 Tl ctr=i
Cc1cc(NC(=O)Nc2cccc(Cl)c2)n(-c2ccccn2)n1,14*,-12.7*,-11.3*,i,-21.0,191.5*,0.393,i,125.0%*,+,126.3*,i,KCNK9 inh conf=54.0%*;Kir2-1 spec=i;HEK293 Tl ctr=31.5%*
CCn1nc([N+](=O)[O-])c(C(C#N)c2nc3cc(C(F)(F)F)ccc3s2)c(Cl)c1=O (configuration not stated),i,i,i,i,-8.6,·,·,·,·,·,·,·,KCNK9 inh conf=i;Kir2-1 spec=i;HEK293 Tl ctr=i
Cc1cccc(NC(=O)CSc2nc3ccccc3nc2N2CC(C)OC(C)C2)c1 (configuration not stated),8*,i,-11.4*,i,-9.4,101.5*,0.417,i,122.0%*,132.5%*,114.3*,i,
COCC(C)N1C(=O)Cc2c1nc(N)c1c(N)nc(N3CCN(c4ccccc4F)CC3)c(C#N)c21 (configuration not stated),6*,-10.7*,i,i,-22.4,151.5*,0.493,i,i,+,114.7*,0.147*,KCNK9 inh conf=62.0%*;Kir2-1 spec=i;HEK293 Tl ctr=i
COc1ccccc1-n1cnc2c(c1=O)c1nc3ccccc3nc1n2-c1ccc(C)cc1,i,i,i,i,-11.7,·,·,·,·,·,·,·,
CCCCN1CC[C@H]2C=CC[C@@H](C(=O)Nc3ccc(Cl)cc3Cl)[C@H]2C1=O,i,i,i,i,-10.9,·,·,·,·,·,·,·,KCNK9 inh conf=i;Kir2-1 spec=i;HEK293 Tl ctr=i
NC(=O)N1c2ccccc2C=Cc2ccccc21,i,i,i,i,-3.9,·,·,·,·,·,·,·,
COc1ccccc1NC(=O)c1cc2cc(Br)ccc2cc1O,9*,i,-8.76*,i,-22.3,126.0*,0.445,i,97.0%*,107.0%*,135.0*,0.105*,
O=C(c1ccc(CSc2nc3ccncc3[nH]2)cc1)N1CCN(c2cccc(Cl)c2)CC1,13*,i,-11*,i,-19.7,134.5*,0.315*,·,111.0%*,193.0%*,134.0*,0.148*,
CC(=O)Nc1ccc2nc3ccccc3nc2c1,i,i,i,i,-6.4,·,·,·,·,·,·,·,
CC(c1cccs1)N(Cc1ccco1)C(=O)Nc1ccc(Cl)c(Cl)c1 (configuration not stated),19*,-13.8*,-10.9*,i,-9.8,145.5*,0.354*,·,115.7%*,+,122.0*,0.132*,KCNK9 inh conf=59.5%*;Kir2-1 spec=i;HEK293 Tl ctr=44.5%*
CC(C)Cc1nc(N2CCN(C(=O)c3ccco3)CC2)c(C#N)c2c1CCCC2,11*,-16*,-10.2*,i,-8.9,116.0*,0.318*,·,116.7%*,i,66.0*,i,KCNK9 inh conf=34.0%*;Kir2-1 spec=i;HEK293 Tl ctr=28.5%*
CC1CCCC/C1=N/Nc1ccc([N+](=O)[O-])cc1[N+](=O)[O-] (configuration not stated),i,i,i,i,-1.1,·,·,·,·,·,·,·,
O=C(Nc1ccc(Cl)c(Cl)c1)c1ccc(Cn2cc(Cl)cn2)cc1,8*,i,-11.7*,i,-6.8,111.5*,0.429,i,105.3%*,111.5%*,109.3*,i,
O=c1c(O)c(-c2ccccc2)oc2ccccc12,·,·,i,·,·,·,·,·,·,·,·,·,
CCOc1ccccc1NC(=O)C(OC(=O)c1cc(C)oc1C)c1ccccc1 (configuration not stated),6*,-7.86*,i,i,-11.1,82.0*,0.334*,·,105.3%*,86.0%*,105.7*,i,
O=C(CNC(=O)c1ccccc1F)N/N=C\C=C\c1ccccc1,i,i,i,i,-7.8,·,·,·,·,·,·,·,
COc1cc(-c2nnc(COc3ccc4ccccc4c3)o2)cc(OC)c1OC,i,i,i,i,-10.0,·,·,·,·,·,·,·,KCNK9 inh conf=i;Kir2-1 spec=i;HEK293 Tl ctr=i
Cc1ccsc1C(=O)C1CCCN(Cc2cccn2-c2ccc(Cl)cn2)C1 (configuration not stated),9*,i,-9.07*,i,-25.6,91.5*,0.43,+,71.7%*,57.5%*,127.3*,0.136*,
COc1ccc2[nH]c3c(N4CCc5ccccc5C4)ncnc3c2c1,11*,i,-8.74*,i,-21.9,143.0*,0.252*,·,115.0%*,+,130.0*,0.116*,
c1ccc(N2CCN(Cc3nnnn3C3CCCCC3)CC2)cc1,i,i,i,i,-8.0,·,·,·,·,·,·,·,

# Screening results: PubChem, Johns Hopkins Ion Channel Center
